Test results as given in ChEMBL document CHEMBL1135436, “Structure-activity relationships of the melanocortin tetrapeptide Ac-His-DPhe-Arg-Trp-NH(2) at the mouse melanocortin receptors. 1. Modifications at the His position” (J Med Chem, 2002).
Where a SMILES comes first, the peptide text is derived from it. [ ]: non-standard residue; d: D form. Tic = O=C(O)[C@@H]1Cc2ccccc2CN1; dTic = O=C(O)[C@H]1Cc2ccccc2CN1; 2Thi = N[C@@H](Cc1cccs1)C(=O)O

Tests used:
Melanocortin receptor 3 [1] = target: T1, Melanocortin receptor 3 (Mus musculus, UniProt P33033); assay: In vitro activation of mouse recombinant Melanocortin-3 receptor.
How it was run: (§1)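 HEK-293 cells stably expressing the mouse receptor (calcium phosphate transfection, G418 1 mg/mL selection) were transfected with a CRE/β-galactosidase reporter. Lysates were read with ONPG at 37 °C (OD405), normalized to protein (OD595) and forskolin. EC50 came from nonlinear least-squares fitting, duplicate experiments in quadruplet.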

[2] = target: Melanocyte-stimulating hormone receptor (Mus musculus, UniProt Q01727); assay: In vitro activation of mouse recombinant Melanocortin-1 receptor.; how it was run: as §1
Melanocortin receptor 4 = Melanocortin receptor 4 (Mus musculus, UniProt P56450); assay: In vitro activation of mouse recombinant Melanocortin-4 receptor.; how it was run: as §1
Melanocortin receptor 5 = Melanocortin receptor 5 (Mus musculus, UniProt P41149); assay: In vitro activation of mouse recombinant Melanocortin-5 receptor.; how it was run: as §1
Melanocortin receptor 3 [3] = target: T1, Melanocortin receptor 3; assay: Agonist activity of compound in mouse Melanocortin-3 receptor (mMC3R); Slight agonist; format: functional
How it was run: as §1, with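 “reporter. At 48 h they were stimulated for 6 h with peptide (10^-4–10^-12 M) or forskolin (10^-4 M) in DMEM with 0.1 mg/mL BSA and 0.1 mM IBMX.” for “reporter.”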

Melanocyte-stimulating hormone receptor, sequence (Q01727 whole entry): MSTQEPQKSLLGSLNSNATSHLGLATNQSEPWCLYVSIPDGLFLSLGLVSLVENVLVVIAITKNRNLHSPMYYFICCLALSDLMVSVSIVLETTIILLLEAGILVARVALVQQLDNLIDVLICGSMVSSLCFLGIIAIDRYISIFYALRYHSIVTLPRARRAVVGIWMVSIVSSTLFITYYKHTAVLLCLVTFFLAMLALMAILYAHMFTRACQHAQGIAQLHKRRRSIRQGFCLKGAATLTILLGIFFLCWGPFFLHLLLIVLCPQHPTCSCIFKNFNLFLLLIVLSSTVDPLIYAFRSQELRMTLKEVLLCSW
Melanocortin receptor 4, sequence (P56450 whole entry): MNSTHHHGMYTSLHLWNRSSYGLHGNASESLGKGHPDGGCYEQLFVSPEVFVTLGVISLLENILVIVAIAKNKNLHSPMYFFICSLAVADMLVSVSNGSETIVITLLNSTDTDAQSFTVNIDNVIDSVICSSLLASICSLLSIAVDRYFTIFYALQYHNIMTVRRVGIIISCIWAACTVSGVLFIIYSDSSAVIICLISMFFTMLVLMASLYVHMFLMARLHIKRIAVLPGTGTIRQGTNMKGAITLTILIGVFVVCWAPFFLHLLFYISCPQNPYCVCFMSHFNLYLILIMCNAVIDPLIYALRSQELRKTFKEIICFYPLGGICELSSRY
T1 sequence (P33033 whole entry): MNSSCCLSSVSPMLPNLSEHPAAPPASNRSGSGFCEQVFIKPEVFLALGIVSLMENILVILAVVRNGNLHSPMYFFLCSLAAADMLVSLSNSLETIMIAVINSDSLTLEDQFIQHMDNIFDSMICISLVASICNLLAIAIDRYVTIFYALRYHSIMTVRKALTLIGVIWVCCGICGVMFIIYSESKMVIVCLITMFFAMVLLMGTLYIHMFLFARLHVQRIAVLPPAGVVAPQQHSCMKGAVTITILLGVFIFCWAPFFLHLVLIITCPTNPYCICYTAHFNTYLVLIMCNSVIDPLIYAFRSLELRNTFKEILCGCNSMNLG
Melanocortin receptor 5, sequence (P41149 whole entry): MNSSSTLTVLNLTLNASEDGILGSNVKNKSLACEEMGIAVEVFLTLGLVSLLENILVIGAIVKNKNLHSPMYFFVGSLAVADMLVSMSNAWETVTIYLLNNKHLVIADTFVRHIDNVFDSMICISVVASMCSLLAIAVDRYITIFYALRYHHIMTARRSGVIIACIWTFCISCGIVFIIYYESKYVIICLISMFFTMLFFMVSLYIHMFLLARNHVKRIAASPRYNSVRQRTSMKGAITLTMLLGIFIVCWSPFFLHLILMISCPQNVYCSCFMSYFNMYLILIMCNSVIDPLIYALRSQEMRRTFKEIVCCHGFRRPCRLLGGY

EC50 (Melanocortin receptor 3 [1]) [nM]	EC50 [2] [nM]	EC50 (Melanocortin receptor 4) [nM]	EC50 (Melanocortin receptor 5) [nM]	EC50 (Melanocortin receptor 3 [3])	Compound
10300	5400	528	507	–	CC(=O)N[C@@H](Cc1c[nH]c2ccccc12)C(=O)N[C@H](Cc1ccccc1)C(=O)N[C@@H](CCCN=C(N)N)C(=O)N[C@@H](Cc1c[nH]c2ccccc12)C(N)=O
> 100000	7100	1500	2240	–	CC(=O)N[C@H](Cc1ccc2ccccc2c1)C(=O)N[C@H](Cc1ccccc1)C(=O)N[C@@H](CCCNC(=N)N)C(=O)N[C@@H](Cc1c[nH]c2ccccc12)C(N)=O
–	–	506	138	–	CC(=O)N[C@H](Cc1cnc[nH]1)C(=O)N[C@H](Cc1ccccc1)C(=O)N[C@@H](CCCNC(=N)N)C(=O)N[C@@H](Cc1c[nH]c2ccccc12)C(N)=O
9000	1800	1000	300	–	CC(=O)N[C@@H](C)C(=O)N[C@H](Cc1ccccc1)C(=O)N[C@@H](CCCN=C(N)N)C(=O)N[C@@H](Cc1c[nH]c2ccccc12)C(N)=O
14700	9500	2900	606	–	CC(=O)N[C@@H](Cc1ccc2ccccc2c1)C(=O)N[C@H](Cc1ccccc1)C(=O)N[C@@H](CCCN=C(N)N)C(=O)N[C@@H](Cc1c[nH]c2ccccc12)C(N)=O
15000	4250	1500	684	–	CC(=O)N1CCC[C@H]1C(=O)N[C@H](Cc1ccccc1)C(=O)N[C@@H](CCCN=C(N)N)C(=O)N[C@@H](Cc1c[nH]c2ccccc12)C(N)=O (Ac-P[dF]RW-NH2)
> 100000	11500	2170	2980	–	CC(=O)N[C@H](Cc1ccccc1)C(=O)N[C@H](Cc1ccccc1)C(=O)N[C@@H](CCCNC(=N)N)C(=O)N[C@@H](Cc1c[nH]c2ccccc12)C(N)=O
11900	503	70.6	143	–	CC(=O)N[C@@H](Cc1ccccc1)C(=O)N[C@H](Cc1ccccc1)C(=O)N[C@@H](CCCNC(=N)N)C(=O)N[C@@H](Cc1c[nH]c2ccccc12)C(N)=O
> 100000	11300	11700	12000	–	CC(=O)N1Cc2ccccc2C[C@@H]1C(=O)N[C@H](Cc1ccccc1)C(=O)N[C@@H](CCCN=C(N)N)C(=O)N[C@@H](Cc1c[nH]c2ccccc12)C(N)=O (Ac-[dTic][dF]RW-NH2)
11800	2600	2900	369	–	CC(=O)N1Cc2ccccc2C[C@H]1C(=O)N[C@H](Cc1ccccc1)C(=O)N[C@@H](CCCNC(=N)N)C(=O)N[C@@H](Cc1c[nH]c2ccccc12)C(N)=O (Ac-[Tic][dF]RW-NH2)
> 100000	6600	6200	1260	–	CC(=O)N[C@H](Cc1c[nH]c2ccccc12)C(=O)N[C@H](Cc1ccccc1)C(=O)N[C@@H](CCCNC(=N)N)C(=O)N[C@@H](Cc1c[nH]c2ccccc12)C(N)=O
–	1150	887	400	Partial agonist	CC(=O)N[C@@H](Cc1cccnc1)C(=O)N[C@H](Cc1ccccc1)C(=O)N[C@@H](CCCN=C(N)N)C(=O)N[C@@H](Cc1c[nH]c2ccccc12)C(N)=O
2950	203	91.2	40.5	–	CC(=O)N[C@@H](Cc1cccs1)C(=O)N[C@H](Cc1ccccc1)C(=O)N[C@@H](CCCNC(=N)N)C(=O)N[C@@H](Cc1c[nH]c2ccccc12)C(N)=O (Ac-[2Thi][dF]RW-NH2)
19800	4400	211	381	–	CC(=O)N[C@@H](Cc1csc2ccccc12)C(=O)N[C@H](Cc1ccccc1)C(=O)N[C@@H](CCCN=C(N)N)C(=O)N[C@@H](Cc1c[nH]c2ccccc12)C(N)=O
–	7730	714	2400	–	CC(=O)NC1(C(=O)N[C@H](Cc2ccccc2)C(=O)N[C@@H](CCCNC(=N)N)C(=O)N[C@@H](Cc2c[nH]c3ccccc23)C(N)=O)CCc2ccccc2C1 (stereo partly specified)
2270	176	128	92.5	–	CC(=O)N[C@@H](Cc1ccncc1)C(=O)N[C@H](Cc1ccccc1)C(=O)N[C@@H](CCCN=C(N)N)C(=O)N[C@@H](Cc1c[nH]c2ccccc12)C(N)=O
